Test results from ChEMBL document CHEMBL4680306, “The 3-D conformational shape of N-naphthyl-cyclopenta[d]pyrimidines affects their potency as microtubule targeting agents and their antitumor activity” (Bioorg Med Chem, 2021).
pIC50: −log10 of the molar value.

Tests used:
[1] = Inhibition of bovine tubulin polymerization assessed as reduction in extent of assembly preincubated for 15 mins followed by addition of reaction mixture measured after 20 mins by turbidimetric assay; design: species or system Bos taurus
Method in brief: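 After chilling, GTP was added (0.4 mM final). Turbidity at 350 nm was read after a jump from 0 °C to 30 °C.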

[2] = organism: Bos taurus; assay: Inhibition of [3H]colchicine binding to bovine tubulin at 1 uM measured after 10 mins by scintillation counting
Method in brief: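 Purified bovine brain tubulin at 1.0 µM was mixed with 5.0 µM [3H]colchicine and inhibitor, plus components that stabilize colchicine binding, in 5% DMSO; tubulin was added last, on ice. Binding ran 10 min at 37 °C and was stopped with ice water. Mixtures were filtered through stacked DEAE-cellulose filters, and bound radiolabel was measured by scintillation counting.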

[3] = Relative resistance, ratio of IC50 for inhibition of beta3 Tubulin (unknown origin) expressed in human HeLa cell line assessed as inhibition of cell proliferation to IC50 antiproliferative activity against human HeLa cells
[4] = tested on: SK-OV-3; assay: Antiproliferative activity against human SK-OV-3 cells assessed as decrease in cell growth measured after 48 hrs by SRB method; format: functional, cell-based; conditions: SK-OV-3, 48 h
[5] = Antiproliferative activity against human SK-OV-3 MDR-1-6/6 cells expressing Pgp assessed as decrease in cell growth measured after 48 hrs by SRB method; format: functional; conditions: SK-OV-3, 48 h
[6] = Relative resistance, ratio of IC50 for antiproliferative activity against human SK-OV-3 MDR-1-6/6 cells expressing Pgp to IC50 antiproliferative activity against human SK-OV-3 cells; format: functional
[7] = tested on: NCI-H23; assay: Cytotoxicity against human NCI-H23 cells assessed as inhibition of cell growth measured after 48 hrs by SRB assay; format: functional
[8] = tested on: SF-268; assay: Cytotoxicity against human SF-268 cells assessed as inhibition of cell growth measured after 48 hrs by SRB assay; format: functional
[9] = tested on: SF-295; assay: Cytotoxicity against human SF-295 cells assessed as inhibition of cell growth measured after 48 hrs by SRB assay; format: functional
[10] = tested on: ACHN; assay: Cytotoxicity against human ACHN cells assessed as inhibition of cell growth measured after 48 hrs by SRB assay; format: functional
[11] = tested on: UO-31; assay: Cytotoxicity against human UO-31 cells assessed as inhibition of cell growth measured after 48 hrs by SRB assay; format: functional
[12] = tested on: HCT-15; assay: Cytotoxicity against human HCT-15 cells assessed as inhibition of cell growth measured after 48 hrs by SRB assay; format: functional
[13] = tested on: KM12; assay: Cytotoxicity against human KM12 cells assessed as inhibition of cell growth measured after 48 hrs by SRB assay; format: functional
[14] = tested on: OVCAR-4; assay: Cytotoxicity against human OVCAR-4 cells assessed as inhibition of cell growth measured after 48 hrs by SRB assay; format: functional
[15] = tested on: OVCAR-5; assay: Cytotoxicity against human OVCAR-5 cells assessed as inhibition of cell growth measured after 48 hrs by SRB assay; format: functional
[16] = tested on: OVCAR-8; assay: Cytotoxicity against human OVCAR-8 cells assessed as inhibition of cell growth measured after 48 hrs by SRB assay; format: functional
[17] = tested on: NCI/ADR-RES; assay: Cytotoxicity against human NCI/ADR-RES cells assessed as inhibition of cell growth measured after 48 hrs by SRB assay; format: functional
[18] = tested on: MDA-MB-435; assay: Cytotoxicity against human MDA-MB-435 cells assessed as inhibition of cell growth measured after 48 hrs by SRB assay; format: functional
[19] = Cytotoxicity against human SK-MEL-5 cells assessed as inhibition of cell growth measured after 48 hrs by SRB assay; format: functional
[20] = tested on: PC-3; assay: Cytotoxicity against human PC-3 cells assessed as inhibition of cell growth measured after 48 hrs by SRB assay; format: functional
[21] = tested on: MDA-MB-231; assay: Cytotoxicity against human MDA-MB-231 cells assessed as inhibition of cell growth measured after 48 hrs by SRB assay; format: functional
[22] = tested on: Hs-578T; assay: Cytotoxicity against human Hs-578T cells assessed as inhibition of cell growth measured after 48 hrs by SRB assay; format: functional
[23] = tested on: HL-60(TB); assay: Cytotoxicity against human HL-60(TB) cells assessed as inhibition of cell growth measured after 48 hrs by SRB assay; format: functional
[24] = tested on: MOLT-4; assay: Cytotoxicity against human MOLT-4 cells assessed as inhibition of cell growth measured after 48 hrs by SRB assay; format: functional
[25] = Toxicity in NCr athymic nude nu/nu mouse xenografted human U251 cells assessed as body weight change at 50 mg/kg once in a week relative to temozolomide; format: organism-based; conditions: in vivo, 17.5 mg/kg, 168 h, in the assay text read “17.5 mg/kg twice in a week” for “50 mg/kg once in a week”
Method in brief: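 NCr athymic nu/nu nude mice (8 wk; equal numbers of males and females) received 500,000 U251 glioma cells in the lateral flank. Once tumors were visible, mice were dosed with carrier (5% DMSO, 5% Kolliphor-15, 90% normal saline), temozolomide at 50 mg/kg/wk, or test compound at 17.5 mg/kg twice weekly until the end of the study. Body weight was monitored and tumors were caliper-measured twice weekly; n=6–8.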

For COc1cccc2cc(N(C)c3nc(C)nc4c3CCC4)ccc12, the pIC50 [1] was 6.01, the inhibition [2] was 86% and the “Ratio IC50” value [3] was 0.8. The pIC50 [4] was 8.57, the pIC50 [5] was 8.24 and the “Ratio IC50” value [6] was 2.1. For the same molecule, the GI50 [7] was less than 10 nM, the GI50 [8] was less than 10 nM and the GI50 [9] was less than 10 nM. It also gave a GI50 [10] of less than 10 nM, a GI50 [11] of 10.7 nM and a GI50 [12] of less than 10 nM. The GI50 [13] was less than 10 nM, the GI50 [14] was 10.9 nM and the GI50 [15] was less than 10 nM. It also gave a GI50 [16] of less than 10 nM, a GI50 [17] of less than 10 nM and a GI50 [18] of less than 10 nM. For the same molecule, the GI50 [19] was less than 10 nM, the GI50 [20] was less than 10 nM and the GI50 [21] was less than 10 nM. For the same molecule, the GI50 [22] was less than 10 nM, the GI50 [23] was less than 10 nM and the GI50 [24] was less than 10 nM. For the same molecule, the Activity [25] was “Non-Toxic”.
